Measurements as given in publication PMC2910176 (Food and chemical toxicology : an international journal …, 2010).

Experiments:
[1] = test system: cancer cell lines HepG2, MCF-7 and MDA-MB-231; test: Anti-proliferative activity in cancer cell lines; assay type: cell-based, human; details: dose-dependent, three cancer cell lines
[2] = test system: human peripheral blood mononuclear cells (PBMC); details: ref Yadav et al., 2005; cited from earlier work
[3] = test system: human peripheral blood mononuclear cells (PBMC); details: ref Yadav et al., 2005; cited from earlier work; remark: listed apart in the source
[4] = test system: HepG2; test: MTT cell viability assay in HepG2; assay type: cell-based, human; details: for Concentration producing 50% growth inhibition (IC50): HepG2, 48 hours, MTT
[5] = test system: MCF-7; test: MTT cell viability assay in MCF-7; assay type: cell-based, human; details: for Concentration producing 50% growth inhibition (IC50): MCF-7, 48 hours, MTT
[6] = test system: MDA-MB-231; test: MTT cell viability assay in MDA-MB-231; assay type: cell-based, human; details: for Concentration producing 50% growth inhibition (IC50): MDA-MB-231, 48 hours, MTT
[7] = test system: Hs-68; test: MTT cell viability assay in normal skin fibroblasts Hs-68; assay type: cell-based, human; details: for inhibition of cell proliferation in human normal skin fibroblasts: 3.125–25 μg/ml; for Concentration producing 50% growth inhibition (IC50): Hs-68 normal skin fibroblasts, 48 hours, MTT
[8] = test system: human peripheral blood mononuclear cells (PBMC); test: PBMC proliferation; assay type: cell-based; details: 72 hours, with polymyxin B; α-turmerone 10 or 15 μg/ml, ar-turmerone 5-15 μg/ml
Summary of the method: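 PHA-activated PBMC (PHA 10 μg/ml final; polymyxin B 10 μg/ml present to bind LPS) were incubated 72 h with test compound at 5, 10 or 15 μg/ml, with matched vehicle. [methyl-3H]-thymidine (0.5 μCi/well) was added for the final 6 h. Cells were harvested onto glass-fibre filters for scintillation counting. Results are % cpm relative to untreated control, mean of 8 donors.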

[9] = test system: human peripheral blood mononuclear cells (PBMC); test: Cytokine production by PBMC; assay type: cell-based; details: for TNF-α production in PHA-activated PBMC / IFN-γ production in PHA-activated PBMC / IL-2 production in PHA-activated PBMC: 24 hours; for TNF-α production in PHA-activated PBMC: 10 and 15 μg/ml; for IFN-γ production in PHA-activated PBMC / IL-2 production in PHA-activated PBMC: data not shown
Summary of the method: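 PBMC came from buffy coat by Ficoll density separation, with ≥95% trypan-blue viability, at 4 × 10^5/well. Resting or PHA-activated (10 μg/ml final) cells received test compound at 5, 10 or 15 μg/ml, with matched vehicle, for 24 h. Supernatants were recovered by centrifugation (300×g), stored at −80°C and assayed for IL-2, IFN-γ and TNF-α by ELISA. There were 8 donors, four wells each, reported as mean + SD; the statistic was an unpaired t-test versus control.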

[10] = test system: MDA-MB-231 cells; test: Cell cycle analysis; assay type: cell-based, human; details: MDA-MB-231, after treatment
Summary of the method: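 MDA-MB-231 cells (3 × 10^5/well, 6-well) were plated overnight and then treated with test compound (30–45 μg/ml). They were fixed in 70% v/v ethanol at 4°C overnight and stained with PI (20 μg/ml) plus RNase A (10 μg/ml) for 30 min at 37°C in the dark. Flow cytometry collected 10,000 cells per sample, and cell cycle and apoptotic peaks were modelled; n=3.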

[11] = test system: MDA-MB-231 cells; test: DNA fragmentation assay; assay type: cell-based, human; details: MDA-MB-231, 24 and 48 hours
Summary of the method: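 MDA-MB-231 cells (1 × 10^6) were attached for 24 h in 100 mm dishes, then given test compound (40–80 μg/ml) or 0.4% v/v ethanol for 24 or 48 h. Lysis was 15 min at 37°C in 200 mM Tris-HCl, 100 mM EDTA, 1% SDS, pH 8.3. RNase A, then proteinase K, each ran 90 min at 56°C, followed by ethanol/sodium acetate precipitation. DNA ran on 1.5% agarose with ethidium bromide beside a 100 bp marker; n=3.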

[12] = test system: MDA-MB-231 cells; test: Annexin V-FITC/PI staining assay; assay type: cell-based, human; details: MDA-MB-231, 24 hours
Summary of the method: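 MDA-MB-231 cells (3 × 10^5/well) were exposed to test compound at various concentrations for 24 h. They were washed twice in 1X binding buffer, then labelled with annexin-V FITC plus PI for 15 min at room temperature in the dark, and analysed by flow cytometry. Annexin-V+ PI− (lower right quadrant) was taken as early apoptosis. Three independent experiments were run.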

[13] = test system: MDA-MB-231 cells; test: Western blot analysis of apoptosis and proliferation proteins; assay type: cell-based, human; details: MDA-MB-231, 40 or 60 μg/ml
Summary of the method: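 MDA-MB-231 cells (1 × 10^6) were treated with test compound (40 or 60 μg/ml) or 0.4% v/v ethanol for 24 or 48 h. Lysis used 2% SDS, 10% glycerol, […] Tris-HCl, pH 6.8, on ice, then 95°C for 10 min. Lysates ran on 12% SDS-PAGE onto PVDF and were blocked in 5% milk/TBST. Primaries (overnight) were Bcl-2 and procaspases-3/-8 at 1:100 and cyclin D at 1:200; the β-actin loading control was 1:2000. HRP secondary was used with ECL; three independent experiments.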

Row | Compound | proliferation of cancer cells [1] | Concentration producing 50% growth inhibition (IC50) [4] | Concentration producing 50% growth inhibition (IC50) [5] | Concentration producing 50% growth inhibition (IC50) [6] | inhibition of cell proliferation in human normal skin fibroblasts [7] | Concentration producing 50% growth inhibition (IC50) [7] | proliferation of PHA-activated PBMC [8] | TNF-α production in PHA-activated PBMC [9] | IFN-γ production in PHA-activated PBMC [9] | IL-2 production in PHA-activated PBMC [9] | other results
1 | COc1cc(/C=C/C(=O)CC(=O)/C=C/c2ccc(O)c(OC)c2)ccc1O [Curcumin, curcumin] | significantly inhibited | – | – | – | – | – | – | – | – | – | PHA-induced proliferation in PBMC [2]: inhibited; IL-2 production in PBMC (PHA-induced) [3]: inhibited
2 | CC(C)=CC(=O)C[C@H](C)c1ccc(C)cc1 [ar-turmerone] | – | >100 µg/mL | >100 µg/mL | >100 µg/mL | did not induce any significant inhibition | >100 µg/mL | significantly stimulate | significantly increased | neither α-turmerone (AL) nor ar-turmerone (AR) further altered | neither α-turmerone (AL) nor ar-turmerone (AR) further altered | IFN-γ production in resting PBMC ([9]; 24 hours, 5, 10 or 15 μg/ml): significantly increased; IL-2 production in resting PBMC ([9]; 24 hours, 5, 10 or 15 μg/ml): significantly increased; TNF-α production in resting PBMC ([9]; 24 hours, 5, 10 or 15 μg/ml): significantly increased
3 | O=C(/C=C/c1ccc(O)cc1)CC(=O)/C=C/c1ccc(O)cc1 [Bisdemethoxycurcumin, bisdemethoxycurcumin] | significantly inhibited | – | – | – | did not induce any significant inhibition | – | – | – | – | – | –
4 | CC(C)=CC(=O)CC(C)C1C=CC(C)=CC1 (stereo not drawn) [α-turmerone] | significantly inhibited | 32.9 µg/mL | 41.8 µg/mL | 30.2 µg/mL | did not induce any significant inhibition | >100 µg/mL | significantly stimulate | significantly increased | neither α-turmerone (AL) nor ar-turmerone (AR) further altered | neither α-turmerone (AL) nor ar-turmerone (AR) further altered | inhibition of cell proliferation compared to the control ([4]; HepG2, 50 μg/ml, 48 hours): ~70%; inhibition of cell proliferation compared to the control ([5]; MCF-7, 50 μg/ml, 48 hours): ~70%; inhibition of cell proliferation compared to the control ([6]; MDA-MB-231, 50 μg/ml, 48 hours): ~70%; cell cycle arrest [10]: no arrest at any phase of the cell cycle; DNA fragmentation [11]: detected; proportion of early apoptosis cells (Annexin V-FITC positive and PI negative) [12]: increased with the concentrations; Bcl-2 expression [13]: slightly down-regulated; cleaved PARP [13]: observed; expression level of pro-caspase-3 [13]: significantly decreased; expression level of pro-caspase-8 [13]: significantly decreased; expression of cyclin D1 [13]: significantly decreased; proteolytic cleavage of pro-caspase-9 (fragments p35 and p37) [13]: observed
5 | COc1cc(/C=C/C(O)=C/C(=O)/C=C/c2ccc(O)cc2)ccc1O [Demethoxycurcumin, demethoxycurcumin] | significantly inhibited | – | – | – | did not induce any significant inhibition | – | – | – | – | – | –
